Converted amounts (≈) assume the structure as drawn.
Legend:
[1] = tested on: Mus musculus; assay: Induction of convulsion in intracerebroventricular dosed mouse; type: organism-based; conditions: in vivo, icv_or_intrathecal
[2] = tested on: Pseudomonas aeruginosa; assay: Antipseudomonal activity against Pseudomonas aeruginosa class C AmpC(1d) beta-lactamase-induced clinical isolate FP1380 by CLSI method; type: functional; conditions: 24 h
[3] = tested on: Pseudomonas aeruginosa; assay: Antipseudomonal activity against Pseudomonas aeruginosa class A TEM beta-lactamase-induced clinical isolate FP2056 by CLSI method; type: functional
[4] = tested on: Pseudomonas aeruginosa; assay: Antipseudomonal activity against Pseudomonas aeruginosa clinical isolates by CLSI method; type: functional
[5] = tested on: Pseudomonas aeruginosa; assay: Outer-membrane permeability assessed as ratio of MIC for Pseudomonas aeruginosa in absence of DEAE-dextran to MIC for Pseudomonas aeruginosa in presence of DEAE-dextran; type: functional
In short: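 MIC per CLSI method, measured for each strain with and without the outer-membrane permeabilizer DEAE-dextran. Permeability index is the ratio of MIC without additive to MIC with additive.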

[6] = Pseudomonas aeruginosa, read-out: MIC50

Structure (SMILES)	MIC [2]	MIC [3]	MIC50 [4, 6]	MIC50 [4]	ED50 [1]	Ratio [5]
Cn1c(N)c(CN)c[n+]1CC1=C(C(=O)[O-])N2C(=O)[C@@H](NC(=O)/C(=N\OC(C)(C)C(=O)O)c3nsc(N)n3)[C@H]2SC1	8 µg/mL (≈ 13.5 µM)	0.5 µg/mL (≈ 0.841 µM)	0.5 µg/mL (≈ 0.841 µM)		39.3 µg	
Cn1c(N)c(NC(=O)CN)c[n+]1CC1=C(C(=O)[O-])N2C(=O)[C@@H](NC(=O)/C(=N\OC(C)(C)C(=O)O)c3nsc(N)n3)[C@H]2SC1	2 µg/mL (≈ 3.14 µM)	0.5 µg/mL (≈ 0.784 µM)	0.5 µg/mL (≈ 0.784 µM)		> 200 µg	
CC(C)(O/N=C(\C(=O)N[C@@H]1C(=O)N2C(C(=O)[O-])=C(C[n+]3cccc(N)c3)CS[C@H]12)c1nsc(N)n1)C(=O)O	32 µg/mL (≈ 56.9 µM)	1 µg/mL (≈ 1.78 µM)	1 µg/mL (≈ 1.78 µM)			32
CC(C)(O/N=C(\C(=O)N[C@@H]1C(=O)N2C(C(=O)O)=C(C[n+]3ccc4n3CCN4)CS[C@H]12)c1nsc(N)n1)C(=O)O.O=S(=O)([O-])O	16 µg/mL	1 µg/mL	1 µg/mL			
CC(C)(O/N=C(\C(=O)N[C@@H]1C(=O)N2C(C(=O)[O-])=C(C[n+]3ccc(N)n3CCCF)CS[C@H]12)c1nsc(N)n1)C(=O)O	8 µg/mL (≈ 13.1 µM)	1 µg/mL (≈ 1.63 µM)	1 µg/mL (≈ 1.63 µM)			
CC(C)(O/N=C(\C(=O)N[C@@H]1C(=O)N2C(C(=O)[O-])=C(C[n+]3ccccc3)CS[C@H]12)c1csc(N)n1)C(=O)O [CEFTAZIDIME]	128 µg/mL (≈ 234 µM)	2 µg/mL (≈ 3.66 µM)	2 µg/mL (≈ 3.66 µM)		71 µg	
Cn1c(N)c(NC(=O)NCCN)c[n+]1CC1=C(C(=O)O)N2C(=O)[C@@H](NC(=O)/C(=N\OC(C)(C)C(=O)[O-])c3nsc(N)n3)[C@H]2SC1 [CEFTOLOZANE]	2 µg/mL (≈ 3 µM)	0.5 µg/mL (≈ 0.75 µM)	0.5 µg/mL (≈ 0.75 µM)		428 µg	

Continued by falling MIC [2], values first:

MIC [2]	MIC [3]	MIC50 [4, 6]	MIC50 [4]	Structure (SMILES)	ED50 [1]	Ratio [5]
32 µg/mL (≈ 62.1 µM)	2 µg/mL (≈ 3.88 µM)	2 µg/mL (≈ 3.88 µM)		CO/N=C(/C(=O)N[C@@H]1C(=O)N2C(C(=O)[O-])=C(C[n+]3ccn4ncccc43)CS[C@H]12)c1nsc(N)n1	230 µg	
32 µg/mL (≈ 58.4 µM)	1 µg/mL (≈ 1.83 µM)	2 µg/mL (≈ 3.65 µM)		CC(C)(O/N=C(\C(=O)N[C@@H]1C(=O)N2C(C(=O)[O-])=C(C[n+]3ccccc3)CS[C@H]12)c1nsc(N)n1)C(=O)O		
32 µg/mL (≈ 56.6 µM)	1 µg/mL (≈ 1.77 µM)	1 µg/mL (≈ 1.77 µM)		Cn1c(N)cc[n+]1CC1=C(C(=O)[O-])N2C(=O)[C@@H](NC(=O)/C(=N\OC(C)(C)C(=O)O)c3nsc(N)n3)[C@H]2SC1		
16 µg/mL	1 µg/mL	1 µg/mL		CC(C)(O/N=C(\C(=O)N[C@@H]1C(=O)N2C(C(=O)[O-])=C(C[n+]3ccc(N)n3CCO)CS[C@H]12)c1nsc(N)n1)C(=O)O.Cl	46.9 µg	64
8 µg/mL (≈ 13.2 µM)	1 µg/mL (≈ 1.65 µM)	1 µg/mL (≈ 1.65 µM)		CC(C)(O/N=C(\C(=O)N[C@@H]1C(=O)N2C(C(=O)[O-])=C(C[n+]3cccc(NC(=N)N)c3)CS[C@H]12)c1nsc(N)n1)C(=O)O		16
4 µg/mL (≈ 6.77 µM)	1 µg/mL (≈ 1.69 µM)	1 µg/mL (≈ 1.69 µM)		CC(C)(O/N=C(\C(=O)N[C@@H]1C(=O)N2C(C(=O)[O-])=C(C[n+]3ccc(CCN)cc3)CS[C@H]12)c1nsc(N)n1)C(=O)O		8
4 µg/mL	1 µg/mL	1 µg/mL		CC(C)(O/N=C(\C(=O)N[C@@H]1C(=O)N2C(C(=O)O)=C(C[n+]3ccc4n3CCCN4)CS[C@H]12)c1nsc(N)n1)C(=O)O.O=S(=O)([O-])O		
2 µg/mL (≈ 3.22 µM)	1 µg/mL (≈ 1.61 µM)	0.5 µg/mL (≈ 0.806 µM)		Cn1c(N)c(/C=C/CN)c[n+]1CC1=C(C(=O)[O-])N2C(=O)[C@@H](NC(=O)/C(=N\OC(C)(C)C(=O)O)c3nsc(N)n3)[C@H]2SC1	122 µg	
1 µg/mL (≈ 1.57 µM)	0.5 µg/mL (≈ 0.785 µM)	0.5 µg/mL (≈ 0.785 µM)	0.5 µg/mL (≈ 0.785 µM)	Cn1c(N)c(CNC(=N)N)c[n+]1CC1=C(C(=O)[O-])N2C(=O)[C@@H](NC(=O)/C(=N\OC(C)(C)C(=O)O)c3nsc(N)n3)[C@H]2SC1	4.69 µg	
